From ChEMBL document CHEMBL1155468, “Syntheses and evaluation of anticonvulsant profile and teratogenicity of novel amide derivatives of branched aliphatic carboxylic acids with 4-aminobenzensulfonamide” (J Med Chem, 2010)
Active and inactive are the calls of the source. The rule behind the calls is not given here.

How the values were obtained:
[1] = system: Mus musculus; assay: Anticonvulsant activity in CF1 albino mouse assessed as inhibition of subcutaneous pentylenetetrazole-induced seizures at 30 mg/kg, ip after 0.5 hrs; assay type: functional, organism-based; set-up: dose 30 mg/kg
In short: (§1)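 Adult male CF no. 1 albino mice (18-25 g) dosed ip with compound suspended in 0.5% methylcellulose (0.01 mL/g). Convulsant: pentylenetetrazol dissolved in 0.9% saline as a 0.85% solution for mice, given subcutaneously.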

[2] = system: Mus musculus; assay: Anticonvulsant activity in CF1 albino mouse assessed as inhibition of subcutaneous pentylenetetrazole-induced seizures at 100 mg/kg, ip after 0.5 hrs; assay type: functional, organism-based; set-up: dose 100 mg/kg; in short: as §1
[3] = system: Mus musculus; assay: Anticonvulsant activity in CF1 albino mouse assessed as inhibition of subcutaneous pentylenetetrazole-induced seizures at 300 mg/kg, ip after 0.5 hrs; assay type: functional, organism-based; set-up: dose 300 mg/kg; in short: as §1
[4] = system: Mus musculus; assay: Anticonvulsant activity in CF1 albino mouse assessed as inhibition of subcutaneous pentylenetetrazole-induced seizures at 30 mg/kg, ip after 4 hrs; assay type: functional, organism-based; set-up: dose 30 mg/kg; in short: as §1
[5] = system: Mus musculus; assay: Anticonvulsant activity in CF1 albino mouse assessed as inhibition of subcutaneous pentylenetetrazole-induced seizures at 100 mg/kg, ip after 4 hrs; assay type: functional, organism-based; set-up: dose 100 mg/kg; in short: as §1
[6] = system: Mus musculus; assay: Teratogenic effect in SWV mouse assessed as fetuses with neural tube deffects at 282 mg/kg, ip administered on morning of day 8 of gestation; assay type: toxicity, organism-based; set-up: dose 282 mg/kg, route intraperitoneal; conditions: in vivo
In short: (§2)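 Two-month-old nulligravid SWV females were mated overnight and checked for vaginal plugs the next morning; gestation onset was set at 10 p.m. the previous night. On gestation day 8.5, each dam received a single ip injection (0.55-2.7 mmol/kg range) or vehicle (25% aqueous Cremophor EL) at 10 μL/g body weight. Litters were scored for implants, resorptions, live and dead fetuses, and fetuses with neural tube defects.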

[7] = system: Mus musculus; assay: Teratogenic effect in SWV mouse assessed as resorptions at 282 mg/kg, ip administered on morning of day 8 of gestation; assay type: toxicity, organism-based; set-up: dose 282 mg/kg, route intraperitoneal; conditions: in vivo
In short: (§3)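 SWV inbred mice: two-month-old nulligravid females mated overnight with males and checked for vaginal plugs next morning; gestation onset taken as 10 p.m. the previous night. On gestation day 8.5 each dam got one ip injection, 0.55–2.7 mmol/kg, in 25% aqueous Cremophor EL (vehicle controls dosed alike), 10 μL/g body weight. Litters and implants tallied; resorptions and live fetuses reported as counts with percentages.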

[8] = system: Mus musculus; assay: Teratogenic effect in SWV mouse assessed as resorptions at 141 mg/kg, ip administered on morning of day 8 of gestation; assay type: toxicity, organism-based; set-up: dose 141 mg/kg, route intraperitoneal; conditions: in vivo; in short: as §3
[9] = system: Mus musculus; assay: Teratogenic effect in SWV mouse assessed as fetuses with neural tube deffects at 141 mg/kg, ip administered on morning of day 8 of gestation; assay type: toxicity, organism-based; set-up: dose 141 mg/kg, route intraperitoneal; conditions: in vivo; in short: as §2
[10] = system: Mus musculus; assay: Teratogenic effect in SWV mouse assessed as live fetuses at 282 mg/kg, ip administered on morning of day 8 of gestation; assay type: toxicity, organism-based; set-up: dose 282 mg/kg, route intraperitoneal; conditions: in vivo; in short: as §2
[11] = system: Mus musculus; assay: Teratogenic effect in SWV mouse assessed as live fetuses at 141 mg/kg, ip administered on morning of day 8 of gestation; assay type: toxicity, organism-based; set-up: dose 141 mg/kg, route intraperitoneal; conditions: in vivo; in short: as §2
[12] = system: Mus musculus; assay: Anticonvulsant activity in CF1 albino mouse assessed as inhibition of maximal electroshock-induced seizures at 30 mg/kg, ip after 0.5 hrs; assay type: functional, organism-based; set-up: dose 30 mg/kg
In short: (§4)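 Test compounds suspended in 0.5% methylcellulose and given ip to adult male CF no. 1 albino mice (18-25 g) at 0.01 mL/g body weight before maximal electroshock challenge.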

[13] = system: Mus musculus; assay: Anticonvulsant activity in CF1 albino mouse assessed as inhibition of maximal electroshock-induced seizures at 300 mg/kg, ip after 0.5 hrs; assay type: functional, organism-based; set-up: dose 300 mg/kg; in short: as §4
[14] = system: Mus musculus; assay: Anticonvulsant activity in CF1 albino mouse assessed as inhibition of maximal electroshock-induced seizures at 30 mg/kg, ip after 4 hrs; assay type: functional, organism-based; set-up: dose 30 mg/kg; in short: as §4
[15] = system: Mus musculus; assay: Anticonvulsant activity in CF1 albino mouse assessed as inhibition of maximal electroshock-induced seizures at 300 mg/kg, ip after 4 hrs; assay type: functional, organism-based; set-up: dose 300 mg/kg; in short: as §4
[16] = system: Mus musculus; assay: Anticonvulsant activity in CF1 albino mouse assessed as inhibition of subcutaneous pentylenetetrazole-induced seizures at 300 mg/kg, ip after 4 hrs; assay type: functional, organism-based; set-up: dose 300 mg/kg; in short: as §1
[17] = system: Mus musculus; assay: Neurotoxicity in CF1 albino mouse assessed as motor impairment at 30 mg/kg, ip after 0.5 hrs; assay type: toxicity, organism-based; set-up: dose 30 mg/kg, route intraperitoneal; conditions: in vivo
[18] = system: Mus musculus; assay: Neurotoxicity in CF1 albino mouse assessed as motor impairment at 30 mg/kg, ip after 4 hrs; assay type: toxicity, organism-based; set-up: dose 30 mg/kg, route intraperitoneal; conditions: in vivo
[19] = system: Mus musculus; assay: Neurotoxicity in CF1 albino mouse assessed as motor impairment at 100 mg/kg, ip after 4 hrs; assay type: toxicity, organism-based; set-up: dose 100 mg/kg, route intraperitoneal; conditions: in vivo
[20] = system: Mus musculus; assay: Neurotoxicity in CF1 albino mouse assessed as motor impairment at 300 mg/kg, ip after 4 hrs; assay type: toxicity, organism-based; set-up: dose 300 mg/kg, route intraperitoneal; conditions: in vivo
[21] = system: Rattus norvegicus; assay: Anticonvulsant activity in po dosed rat assessed as inhibition of maximal electroshock-induced seizures
[22] = system: Rattus norvegicus; assay: Anticonvulsant activity in Sprague-Dawley rat assessed as inhibition of maximal electroshock-induced seizures at 30 mg/kg, po after 4 hrs
[23] = system: Rattus norvegicus; assay: Anticonvulsant activity in Sprague-Dawley rat assessed as inhibition of maximal electroshock-induced seizures at 30 mg/kg, po after 30 mins
[24] = system: Rattus norvegicus; assay: Anticonvulsant activity in Sprague-Dawley rat assessed as inhibition of maximal electroshock-induced seizures at 30 mg/kg, po after 15 mins
[25] = system: Mus musculus; assay: Teratogenic effect in SWV mouse assessed as resorptions at 462 mg/kg, ip administered on morning of day 8 of gestation; assay type: toxicity, organism-based; set-up: dose 462 mg/kg, route intraperitoneal; conditions: in vivo; in short: as §3
[26] = system: Mus musculus; assay: Teratogenic effect in SWV mouse assessed as resorptions at 279 mg/kg, ip administered on morning of day 8 of gestation; assay type: toxicity, organism-based; set-up: dose 279 mg/kg, route intraperitoneal; conditions: in vivo; in short: as §3
[27] = system: Mus musculus; assay: Teratogenic effect in SWV mouse assessed as fetuses with neural tube deffects at 462 mg/kg, ip administered on morning of day 8 of gestation; assay type: toxicity, organism-based; set-up: dose 462 mg/kg, route intraperitoneal; conditions: in vivo; in short: as §2
[28] = system: Mus musculus; assay: Teratogenic effect in SWV mouse assessed as fetuses with neural tube deffects at 279 mg/kg, ip administered on morning of day 8 of gestation; assay type: toxicity, organism-based; set-up: dose 279 mg/kg, route intraperitoneal; conditions: in vivo; in short: as §2
[29] = system: Mus musculus; assay: Teratogenic effect in SWV mouse assessed as live fetuses at 462 mg/kg, ip administered on morning of day 8 of gestation; assay type: toxicity, organism-based; set-up: dose 462 mg/kg, route intraperitoneal; conditions: in vivo; in short: as §3
[30] = system: Mus musculus; assay: Teratogenic effect in SWV mouse assessed as live fetuses at 279 mg/kg, ip administered on morning of day 8 of gestation; assay type: toxicity, organism-based; set-up: dose 279 mg/kg, route intraperitoneal; conditions: in vivo; in short: as §2
[31] = system: Mus musculus; assay: Anticonvulsant activity in CF1 albino mouse assessed as inhibition of maximal electroshock-induced seizures at 100 mg/kg, ip after 0.5 hrs; assay type: functional, organism-based; set-up: dose 100 mg/kg; in short: as §4
[32] = system: Mus musculus; assay: Anticonvulsant activity in CF1 albino mouse assessed as inhibition of maximal electroshock-induced seizures at 100 mg/kg, ip after 4 hrs; assay type: functional, organism-based; set-up: dose 100 mg/kg; in short: as §4
[33] = organism: Rattus norvegicus; assay: Protective index, ratio of TD50 for rat to ED50 for maximal electroshock-induced rat seizure model
[34] = system: Rattus norvegicus; assay: Neurotoxicity in Sprague-Dawley rat assessed as motor impairment at 30 mg/kg, po after 0.25 to 4 hrs; conditions: in vivo
[35] = system: Rattus norvegicus; assay: Anticonvulsant activity in Sprague-Dawley rat assessed as inhibition of maximal electroshock-induced seizures at 30 mg/kg, po after 1 hr
[36] = system: Rattus norvegicus; assay: Anticonvulsant activity in Sprague-Dawley rat assessed as inhibition of maximal electroshock-induced seizures at 30 mg/kg, po after 2 hrs

SMILES: CC(C)(C)C(=O)Nc1ccc(S(N)(=O)=O)cc1
- Activity [1]: inactive
- Activity [2]: inactive
- Activity [3]: inactive
- Activity [4]: inactive
- Activity [5]: inactive
- Activity [6]: 2.7%
- Activity [7]: 8.9%
- Activity [8]: 7.5%
- Activity [9]: 3.7%
- Activity [10]: 91.1%
- Activity [11]: 93.3%
- Activity [12]: inactive
- Activity [13]: Active
- Activity [14]: inactive
- Activity [15]: Active
- Activity [16]: inactive
- Activity [17]: Non-toxic
- Activity [18]: Non-toxic
- Activity [19]: Non-toxic
- Activity [20]: Non-toxic
- ED50 [21]: 42.2 mg/kg
- Activity [22]: Active
- Activity [23]: inactive
- Activity [24]: inactive

SMILES: CCC(C)C(=O)Nc1ccc(S(N)(=O)=O)cc1 (stereo not drawn)
- Activity [1]: inactive
- Activity [2]: inactive
- Activity [3]: inactive
- Activity [4]: inactive
- Activity [5]: inactive
- Activity [8]: 8.2%
- Activity [25]: 49.1%
- Activity [26]: 8.8%
- Activity [27]: 25.4%
- Activity [28]: 4.4%
- Activity [11]: 91.8%
- Activity [29]: 50.9%
- Activity [30]: 91.2%
- Activity [12]: Active
- Activity [31]: Active
- Activity [13]: Active
- Activity [14]: Active
- Activity [32]: Active
- Activity [15]: Active
- Activity [16]: inactive
- Activity [18]: Non-toxic
- Activity [19]: Non-toxic
- Activity [20]: Non-toxic
- Ratio TD50/ED50 [33]: >65.7
- Activity [34]: Non-toxic
- ED50 [21]: 7.6 mg/kg
- Activity [35]: Active
- Activity [36]: Active
- Activity [22]: Active
